Here are results for 16 compounds from ChEMBL document CHEMBL3797168 (J Med Chem, 2016).

Structures are written as SMILES. Calls of active or inactive are those of the source. Bounds are passed on as bounds.

The target in experiment [1] is Adenosine receptor A2a (Homo sapiens) (UniProt P29274). Put plainly: Displacement of [3H]2-[p-(2-carboxyethyl)phenyl-ethylamino]-5'-N-ethylcarboxamido-adenosine from human adenosine A2A receptor expressed in HEK293 cell membranes at 10 uM incubated for 60 mins by liquid scintillation counting analysis. (In general: In a radioligand displacement assay an active substance lowers the binding of a labelled ligand.)

In experiment [2] the target is T1, Adenosine receptor A3 (Homo sapiens, UniProt P0DMS8).
T1 sequence (P0DMS8 whole entry): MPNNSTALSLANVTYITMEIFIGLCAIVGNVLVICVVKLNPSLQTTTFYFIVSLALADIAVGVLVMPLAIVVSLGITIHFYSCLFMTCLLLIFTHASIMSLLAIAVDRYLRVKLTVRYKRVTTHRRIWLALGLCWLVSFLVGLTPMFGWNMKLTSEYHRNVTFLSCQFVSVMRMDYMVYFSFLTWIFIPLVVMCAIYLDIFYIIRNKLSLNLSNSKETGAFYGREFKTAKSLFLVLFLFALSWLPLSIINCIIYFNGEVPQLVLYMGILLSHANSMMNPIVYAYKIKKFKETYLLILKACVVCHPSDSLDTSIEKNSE
Put plainly: Displacement of [125I]N6-(4-amino-3-iodobenzyl)adenosine-5'-N-methyl-uronamide from human adenosine A3 receptor expressed in CHO cell membranes incubated for 60 mins by liquid scintillation counting analysis.

Experiment [3] has as its target T2, Adenosine receptor A1 (Homo sapiens) (UniProt P30542).
T2 sequence (whole entry): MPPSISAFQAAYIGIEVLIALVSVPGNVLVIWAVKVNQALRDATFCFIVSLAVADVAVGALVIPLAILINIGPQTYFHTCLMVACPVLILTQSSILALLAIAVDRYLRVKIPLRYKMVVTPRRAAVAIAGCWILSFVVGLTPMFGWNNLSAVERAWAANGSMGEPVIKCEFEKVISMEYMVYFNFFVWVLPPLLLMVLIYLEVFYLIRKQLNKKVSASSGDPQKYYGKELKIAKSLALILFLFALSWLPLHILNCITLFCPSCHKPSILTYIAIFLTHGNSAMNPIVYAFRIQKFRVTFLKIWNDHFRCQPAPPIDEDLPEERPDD
The experiment can be described thus: Displacement of [3H]N6-R-phenylisopropyladenosine from human adenosine A1 receptor expressed in CHO cell membranes at 10 uM incubated for 60 mins by liquid scintillation counting analysis.

Experiment [4] concerns Mus musculus. The experiment can be described thus: Antineuropathic pain activity in mouse chronic constriction injury model assessed as protection against mechanoallodynia at 3 micromol/kg administered as oral gavage on day 7. Type of experiment: functional, organism-based. Put shortly: (§1)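 Mice underwent sciatic nerve ligation (Bennett method). On day 7, at peak pain, they were dosed by oral gavage at 3 µmol/kg, n=3. Vehicle was 10% DMSO in 0.5% methylcellulose, diluted from a 5 mM DMSO stock. Ipsilateral hind paw withdrawal threshold (g) was followed over time. Experimenters were blinded.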

Another experiment has as its target T3, Adenosine receptor A1 (Homo sapiens, UniProt P30542).
T3 sequence (P30542 whole entry): T2 sequence (whole entry)
Put plainly: Displacement of [3H]N6-R-phenylisopropyladenosine from human adenosine A1 receptor expressed in CHO cell membranes incubated for 60 mins by liquid scintillation counting analysis.

The subject of experiment [5] is Mus musculus. Put plainly: Antineuropathic pain activity in mouse chronic constriction injury model assessed as protection against mechanoallodynia at 3 micromol/kg administered as oral gavage on day 7 measured at 3 hrs. The experiment is classed as functional. A digest of the protocol:
as §1

For experiment [6], the system named is Mus musculus. Put plainly: Antineuropathic pain activity in mouse chronic constriction injury model assessed as protection against mechanoallodynia at 3 micromol/kg administered as oral gavage on day 7 measured at 1 hr. Type of experiment: functional. Put shortly:
as §1

The target of experiment [7] is Delta-type opioid receptor (Homo sapiens, UniProt P41143).
In experiment [8] the target is T1, Adenosine receptor A3. The experiment can be described thus: Agonist activity at recombinant human adenosine A3 receptor expressed in CHO cells assessed as inhibition of forskolin-stimulated cAMP accumulation preincubated for 30 mins followed by forsolkin addition measured after 15 mins by immunoassay. Type of experiment: cell-based. (Changes in cAMP serve as a functional read-out for many G protein-coupled receptors.)

Experiment [9] addresses T4, Adenosine receptor A3 (Mus musculus, UniProt Q61618).
T4 sequence (Q61618 whole entry): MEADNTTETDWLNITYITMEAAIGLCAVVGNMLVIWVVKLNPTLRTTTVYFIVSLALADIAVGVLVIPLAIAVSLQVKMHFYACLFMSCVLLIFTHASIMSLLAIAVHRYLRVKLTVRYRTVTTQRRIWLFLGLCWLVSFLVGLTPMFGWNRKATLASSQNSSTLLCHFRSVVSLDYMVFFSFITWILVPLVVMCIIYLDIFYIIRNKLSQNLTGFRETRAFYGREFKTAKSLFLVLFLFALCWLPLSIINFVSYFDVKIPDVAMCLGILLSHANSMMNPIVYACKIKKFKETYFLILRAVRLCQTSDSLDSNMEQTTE
Put plainly: Displacement of [125I]N6-(4-amino-3-iodobenzyl)adenosine-5'-Nmethyluronamide from mouse adenosine A3 receptor expressed in HEK293 cell membranes incubated for 60 mins by liquid scintillation counting analysis.

Experiment [10] has as its system Mus musculus. Put plainly: Antineuropathic pain activity in mouse chronic constriction injury model assessed as time duration showing protection against mechanoallodynia at 3 micromol/kg administered as oral gavage on day 7. Type of experiment: functional. A digest of the protocol:
as §1

Experiment [11] addresses Sodium-dependent dopamine transporter (Homo sapiens) (UniProt Q01959). Put plainly: Increase in [3H]methyl (1R,2S,3S)-3-(4-fluorophenyl)-8-methyl-8-azabicyclo[3.2.1]octane-2-carboxylate binding to recombinant human DAT expressed in HEK293 cells at 10 uM by PDSP assay. Type of experiment: cell-based.
For experiment [12], the target named is T4, Adenosine receptor A3. Put plainly: Agonist activity at mouse adenosine A3 receptor expressed in HEK293 cell membranes assessed as inhibition of forskolin-stimulated cAMP accumulation preincubated for 30 mins followed by forsolkin addition measured after 15 mins by immunoassay. Type of experiment: functional, cell-based.

Chain of Adenosine receptor A2a (Homo sapiens) (P29274 whole entry): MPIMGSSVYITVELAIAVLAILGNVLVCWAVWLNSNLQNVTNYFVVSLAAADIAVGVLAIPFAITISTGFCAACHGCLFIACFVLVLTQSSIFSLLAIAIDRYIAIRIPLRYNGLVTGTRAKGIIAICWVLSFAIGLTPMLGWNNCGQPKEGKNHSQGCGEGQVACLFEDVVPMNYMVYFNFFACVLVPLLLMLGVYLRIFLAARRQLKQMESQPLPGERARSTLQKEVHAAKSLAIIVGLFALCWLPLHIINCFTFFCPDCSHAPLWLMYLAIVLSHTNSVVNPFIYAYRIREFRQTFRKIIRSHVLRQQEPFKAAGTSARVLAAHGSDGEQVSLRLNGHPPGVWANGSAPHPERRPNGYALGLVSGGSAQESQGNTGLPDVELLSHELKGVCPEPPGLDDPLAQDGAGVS
Chain of Sodium-dependent dopamine transporter (Homo sapiens) (Q01959 whole entry): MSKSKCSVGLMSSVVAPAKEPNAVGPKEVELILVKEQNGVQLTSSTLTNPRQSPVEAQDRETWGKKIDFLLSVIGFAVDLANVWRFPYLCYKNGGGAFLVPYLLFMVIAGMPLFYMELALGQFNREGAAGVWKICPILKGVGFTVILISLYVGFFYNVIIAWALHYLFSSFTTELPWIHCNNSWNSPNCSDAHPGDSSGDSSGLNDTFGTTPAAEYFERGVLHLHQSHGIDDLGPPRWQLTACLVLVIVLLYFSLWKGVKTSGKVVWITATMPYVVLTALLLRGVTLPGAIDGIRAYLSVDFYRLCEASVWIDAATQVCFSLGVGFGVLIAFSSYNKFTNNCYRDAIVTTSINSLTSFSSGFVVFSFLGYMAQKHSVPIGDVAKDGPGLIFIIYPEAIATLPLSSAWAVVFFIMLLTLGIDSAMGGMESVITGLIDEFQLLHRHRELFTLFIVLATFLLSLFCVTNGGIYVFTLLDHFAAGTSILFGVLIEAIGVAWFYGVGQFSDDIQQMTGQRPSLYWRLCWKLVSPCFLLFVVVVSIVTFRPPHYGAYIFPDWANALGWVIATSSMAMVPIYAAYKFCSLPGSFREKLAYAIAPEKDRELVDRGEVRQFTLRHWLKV
Chain of Delta-type opioid receptor (P41143 whole entry): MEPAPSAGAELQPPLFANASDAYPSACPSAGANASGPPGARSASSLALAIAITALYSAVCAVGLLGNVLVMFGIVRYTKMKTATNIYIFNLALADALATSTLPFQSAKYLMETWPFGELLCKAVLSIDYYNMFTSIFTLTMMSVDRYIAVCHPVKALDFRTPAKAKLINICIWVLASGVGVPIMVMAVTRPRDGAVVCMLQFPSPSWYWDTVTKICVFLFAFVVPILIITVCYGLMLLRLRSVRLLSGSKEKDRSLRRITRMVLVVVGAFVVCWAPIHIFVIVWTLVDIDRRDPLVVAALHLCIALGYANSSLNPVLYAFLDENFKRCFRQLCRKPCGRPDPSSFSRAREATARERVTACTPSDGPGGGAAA

As a reminder, the inhibition is the percentage by which the read-out fell short of the control. Read a low inhibition as a response near the control. Usually Ki stands for a measure of affinity in units of concentration, obtained from inhibition or displacement. A high value points to a looser hold on the target. Turning to `CNC(=O)[C@@]12C[C@@H]1[C@@H](n1cnc3c(/C=C(\O)c4ccccc4)nc(Cl)nc31)[C@H](O)[C@@H]2O`, the inhibition in experiment [1] turned out to be 24%; in experiment [3], 30%. On Adenosine receptor A3 [2], the inhibitory constant (Ki) came to 1140 nM.
For `CNC(=O)[C@@]12C[C@@H]1[C@@H](n1cnc3cnc(/C=C(\O)c4cnccn4)nc31)[C@H](O)[C@@H]2O`, the inhibition in experiment [1] amounted to 20%; in [3], 14%. In addition, the affinity on Adenosine receptor A3 [2], expressed as Ki, was 1480 nM.
On the same counts, the results for `CNC(=O)[C@@]12C[C@@H]1[C@@H](n1cnc3c(/C=C(\O)c4ccc(C(C)(C)C)cc4)nc(C#Cc4ccc(C(C)(C)C)cc4)nc31)[C@H](O)[C@@H]2O` are 19%, 24% and 94.3 nM.
For the compound `CNC(=O)[C@@]12C[C@@H]1[C@@H](n1cnc3c(NC)nc(C#Cc4ccccc4)nc31)[C@H](O)[C@@H]2O`, the result in the experiment with Mus musculus [4] was Active.
For the compound `CNC(=O)[C@@]12C[C@@H]1[C@@H](n1cnc3c(C)nc(C#Cc4ccc(C(C)(C)C)cc4)nc31)[C@H](O)[C@@H]2O`, the values for the inhibition in [1] and in experiment [3] were 15% and 16%, respectively.
As for `CNC(=O)[C@@]12C[C@@H]1[C@@H](n1cnc3c(/C=C(\O)c4ccccc4Cl)nc(C#Cc4ccccc4Cl)nc31)[C@H](O)[C@@H]2O`, the inhibition in [1] came out at 21%; in experiment [3], 28%. This compound returned a Ki on Adenosine receptor A3 [2] of 515 nM.
For the compound `CNC(=O)[C@@]12C[C@@H]1[C@@H](n1cnc3c(C)nc(C#Cc4ccc(F)c(F)c4)nc31)[C@H](O)[C@@H]2O`, in [1], the inhibition worked out at 14%. Moreover, the Ki on Adenosine receptor A3 [2] is 98.5 nM; at Adenosine receptor A1, 5.43 µM.
Turning to `CNC(=O)[C@@]12C[C@@H]1[C@@H](n1cnc3c(C)nc(C#Cc4cnccn4)nc31)[C@H](O)[C@@H]2O`, the inhibition stood at 17% in experiment [1] and 15% in [3].
For `CNC(=O)[C@@]12C[C@@H]1[C@@H](n1cnc3cnc(NC)nc31)[C@H](O)[C@@H]2O`, the values for the inhibition in experiment [1] and in experiment [3] were under 10% and 17%, respectively. Also, the affinity on Adenosine receptor A3 [2] corresponds to a Ki of 604 nM.
Take `CNC(=O)[C@@]12C[C@@H]1[C@@H](n1cnc3c(NCc4cccc(Cl)c4)nc(C#Cc4ccc(F)c(F)c4)nc31)[C@H](O)[C@@H]2O`: the Activity is listed as 23.7% with Mus musculus [5] and 100% in the experiment on Mus musculus [6].
On to `CNC(=O)[C@@]12C[C@@H]1[C@@H](n1cnc3cnc(C#Cc4ccc(F)c(F)c4)nc31)[C@H](O)[C@@H]2O`, for which the results for the inhibition in experiment [1] and in [3] were 12% and 17%, respectively. At Adenosine receptor A3 [2], this compound displayed a Ki of 124 nM.
In general, EC50 refers to the concentration at which the effect is half-maximal. Turning to `CNC(=O)[C@@]12C[C@@H]1[C@@H](n1cnc3c(C)nc(C#Cc4ccc(Cl)s4)nc31)[C@H](O)[C@@H]2O`, the Ki was 5.8 µM in experiment [7], 42.2 nM on Adenosine receptor A3 [2] and 722 nM at Adenosine receptor A3 [9]. Also, the result in the experiment on Mus musculus [4] was Active. For the same compound, the inhibition in [1] is 12%; in experiment [3], under 10%. Besides, on Adenosine receptor A3 [8], the concentration for a half-maximal effect (EC50) worked out at 12.5 nM.
For the compound `CNC(=O)[C@@]12C[C@@H]1[C@@H](n1cnc3cnc(C#Cc4ccc(Cl)s4)nc31)[C@H](O)[C@@H]2O`, the Time in the experiment with Mus musculus [10] was 5 h. For the same compound, the inhibition in experiment [1] was 18%; in experiment [3] it was under 10%. For the same compound, the values for the Ki at Adenosine receptor A3 [2] and on Adenosine receptor A3 [9] were 60 nM and 396 nM, respectively. Further, at Adenosine receptor A3 [8], the EC50 was 26.9 nM.
With `CNC(=O)[C@@]12C[C@@H]1[C@@H](n1cnc3c(C)nc(C#Cc4ccccc4)nc31)[C@H](O)[C@@H]2O`, the result with Mus musculus [4] was Active. For the same compound, the inhibition is 34% in experiment [1] and 15% in [3]. Besides, the Activity in experiment [11] was 200%.
In experiment [1], `CNC(=O)[C@@]12C[C@@H]1[C@@H](n1cnc3c(OC)nc(C#Cc4ccc(Cl)s4)nc31)[C@H](O)[C@@H]2O` gave an inhibition of 27%. For the same compound, at Adenosine receptor A1, the affinity, expressed as Ki, was 0.796 µM.
Consider `CNC(=O)[C@@]12C[C@@H]1[C@@H](n1cnc3c(/C=C(\O)c4ccccc4)nc(C#Cc4ccccc4)nc31)[C@H](O)[C@@H]2O`, for which, in the experiment with Mus musculus [4], the outcome was Active. For the same compound, the inhibition in experiment [1] and in experiment [3] was 16% in each case. Also, the Ki was 78.5 nM at Adenosine receptor A3 [2] and 136 nM at Adenosine receptor A3 [9]. On Adenosine receptor A3 [12], the EC50 worked out at 4.86 nM.
